Experimental findings from ChEMBL document CHEMBL1154425, “Histatin-derived monomeric and dimeric synthetic peptides show strong bactericidal activity towards multidrug-resistant Staphylococcus aureus in vivo” (Antimicrob Agents Chemother, 2007) are described below.

Positions of bridges follow the written chain, without caps; N, C: chain ends. Residues, ends and D or L forms follow the SMILES beside them. Chains are numbered I, II in the order given.

The subject of one series is Mus musculus. Briefly: Metabolic stability in Swiss mouse at 2 to 5 MBq, iv administered as [99m]technetium-radiolabeled peptide by scintigraphic imaging. In kind it is ADME, organism-based. As to conditions: in vivo. In outline: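 After intravenous injection of 99mTc-labelled peptide (2 to 5 MBq) into thigh-infected mice, scintigraphic imaging follows clearance from the circulation. The value is the biological half-life in minutes, mean ± SD.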

The subject of series [1] is Staphylococcus aureus. Briefly: Bactericidal activity against multidrug-resistant Staphylococcus aureus 2141 isolate infected iv dosed Swiss mouse assessed per gram of infected soft tissue after 24 hrs. Type of series: functional. The method in brief:
(§1)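 Mice infected with 0.1 ml saline containing 0.5 to 2.0 × 10^7 CFU. After 18 h, various peptide amounts given intravenously. Mice kept another 24 h, then sacrificed and viable bacteria counted. LC50 = μmol/g infected tissue cutting viable counts by 50% versus untreated mice. Means from at least three animals per peptide concentration.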

For series [2], the system named is Staphylococcus aureus. Briefly: Bactericidal activity against Staphylococcus aureus ATCC 25923 infected iv dosed Swiss mouse assessed per gram of infected soft tissue after 24 hrs. Type of series: functional. In outline: as §1
Series [3] can be described thus: Biodistribution in Staphylococcus aureus infected Swiss mouse thigh muscle at 2 to 5 MBq, iv administered as [99m]technetium-radiolabeled peptide by scintigraphic imaging. Type of series: ADME, organism-based, Muscle tissue. As to conditions: in vivo. The method in brief:
(§2)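 Mice carry a thigh-muscle infection from 0.1 ml saline containing 0.5 to 2.0 × 10^7 CFU S. aureus. Peptides labelled with 99mTc (2 to 5 MBq) are injected intravenously and tracked by scintigraphic imaging. Radioactivity in bladder, kidneys, spleen, liver and infected muscle is given as % of injected dose, mean ± SD.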

Series [4] is described as follows: Biodistribution in Swiss mouse urinary bladder at 2 to 5 MBq, iv administered as [99m]technetium-radiolabeled peptide by scintigraphic imaging. Type of series: ADME, organism-based. As to conditions: in vivo. The method in brief: as §2
Series [5] has as its system Staphylococcus aureus. Briefly: Bactericidal activity against multidrug-resistant Staphylococcus aureus 2141 isolate after 2 hrs. In kind it is functional. The method in brief:
(§3)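 1 × 10^6/ml bacteria in phosphate buffer with 1% (wt/vol) tryptic soybean broth exposed to various peptide amounts, 2 h at 37°C. Viable counts on DST plates. LC50 = concentration (μM) cutting viable bacteria by 50% versus no-peptide incubations. Means from at least three independent experiments.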

A further series has as its system Spleen. Briefly: Biodistribution in Swiss mouse spleen at 2 to 5 MBq, iv administered as [99m]technetium-radiolabeled peptide by scintigraphic imaging. In kind it is ADME, organism-based. As to conditions: in vivo. The method in brief: as §2
The subject of another series is Liver. Kind of series: Biodistribution in Swiss mouse liver at 2 to 5 MBq, iv administered as [99m]technetium-radiolabeled peptide by scintigraphic imaging. Type of series: ADME, organism-based. As to conditions: in vivo. In outline:
as §2

The subject of a further series is Kidney. Kind of series: Biodistribution in Swiss mouse kidney at 2 to 5 MBq, iv administered as [99m]technetium-radiolabeled peptide by scintigraphic imaging. In kind it is ADME, organism-based. As to conditions: in vivo. In outline:
as §2

A short description of series [6]: Ratio of drug level in infected thigh muscle to contralateral noninfected thigh muscle in Staphylococcus aureus […] infected Swiss mouse administered as [99m]technetium-radiolabeled peptide. In kind it is ADME, tissue-based. As to conditions: in vivo. The method in brief:
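Thighs are infected with 0.5 to 2.0 × 10^7 CFU S. aureus in 0.1 ml saline, and 99mTc-labelled peptide is given intravenously. Scintigraphic imaging compares radioactivity in the infected thigh muscle (target) with the contralateral noninfected thigh muscle (nontarget). The T/NT ratio is determined at several intervals after injection.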

The subject of series [7] is Staphylococcus aureus. Briefly: Bactericidal activity against Staphylococcus aureus ATCC 25923 after 2 hrs. As to conditions: ATCC 25923, 2 h. Type of series: functional. In outline:
as §3

Series [8] is described as follows: Ratio of drug level in infected thigh muscle to contralateral noninfected thigh muscle in multidrug-resistant Staphylococcus aureus 2141 infected Swiss mouse administered as [99m]technetium-radiolabeled peptide. As to conditions: in vivo. Type of series: ADME, tissue-based. The method in brief:
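99mTc-labelled peptides (2 to 5 MBq) injected intravenously into infected mice. Scintigraphic imaging at intervals. Ratio = accumulation in infected thigh muscle (target) over contralateral noninfected thigh muscle (nontarget).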

`N=C(N)NCCC[C@H](NC(=O)[C@H](Cc1cnc[nH]1)NC(=O)[C@H](CO)NC(=O)[C@H](Cc1cnc[nH]1)NC(=O)[C@H](Cc1cnc[nH]1)NC(=O)[C@H](CCCCN)NC(=O)[C@H](CCC(=O)O)NC(=O)[C@H](Cc1cnc[nH]1)NC(=O)[C@H](Cc1ccccc1)NC(=O)[C@H](CCCCN)NC(=O)[C@H](CCCNC(=N)N)NC(=O)[C@@H](N)CCCCN)C(=O)NCC(=O)N[C@@H](Cc1ccc(O)cc1)C(=O)O` (H-KRKFHEKHHSHRGY-OH) came in with a t1/2 in the series on Mus musculus of 17.7 min. Besides, the LC50 amounted to 1 µmol/g in the series on Staphylococcus aureus [1], 2 µmol/g in the series with Staphylococcus aureus [2], 112 µM in the series with Staphylococcus aureus [5] and 35 µM in the series with Staphylococcus aureus [7]. The Drug uptake in [3] was determined as 0.4 %ID; in [4] it was 30.7 %ID; with Spleen it was 2.1 %ID; in the series with Liver, 9.4 %ID; in the series with Kidney it was 21 %ID. In addition, the Ratio in series [6] was determined as 3.5; in [8], 1.8.

Turning to `N=C(N)NCCC[C@H](NC(=O)[C@H](Cc1cnc[nH]1)NC(=O)[C@H](CO)NC(=O)[C@H](Cc1cnc[nH]1)NC(=O)[C@H](Cc1cnc[nH]1)NC(=O)[C@H](CCCCN)NC(=O)[C@H](CCC(=O)O)NC(=O)[C@H](Cc1cnc[nH]1)NC(=O)[C@H](Cc1ccccc1)NC(=O)[C@H](CCCCN)NC(=O)[C@H](CCCNC(=N)N)NC(=O)[C@@H](N)CCCCN)C(=O)NCC(=O)N[C@@H](Cc1ccc(O)cc1)C(=O)NCCCC[C@H](NC(=O)[C@H](Cc1ccc(O)cc1)NC(=O)CNC(=O)[C@H](CCCNC(=N)N)NC(=O)[C@H](Cc1cnc[nH]1)NC(=O)[C@H](CO)NC(=O)[C@H](Cc1cnc[nH]1)NC(=O)[C@H](Cc1cnc[nH]1)NC(=O)[C@H](CCCCN)NC(=O)[C@H](CCC(=O)O)NC(=O)[C@H](Cc1cnc[nH]1)NC(=O)[C@H](Cc1ccccc1)NC(=O)[C@H](CCCCN)NC(=O)[C@H](CCCNC(=N)N)NC(=O)[C@@H](N)CCCCN)C(N)=O` (I: H-KRKFHEKHHSHRGYK-NH2 / II: H-KRKFHEKHHSHRGY; amide I:15-II:C), in the series on Mus musculus, the t1/2 was 8.6 min. Also, the LC50 in the series on Staphylococcus aureus [1] amounted to 2 µmol/g; in the series with Staphylococcus aureus [2], 1.5 µmol/g; in the series on Staphylococcus aureus [5] it was 8.2 µM; with Staphylococcus aureus [7], 8.4 µM. Besides, the Drug uptake in [3] was determined as 0.5 %ID; in [4], 26.8 %ID; in the series with Spleen, 3.2 %ID; with Liver, 9 %ID; in the series on Kidney, 10.5 %ID. For the same molecule, the Ratio in series [6] is 4.4; in [8] it was 1.8.

In the series with Mus musculus, `C[C@H](NC(=O)[C@H](Cc1cnc[nH]1)NC(=O)[C@H](CO)NC(=O)[C@@H](N)CC(=O)O)C(=O)N[C@@H](CCCCN)C(=O)N[C@@H](CCCNC(=N)N)C(=O)N[C@@H](Cc1cnc[nH]1)C(=O)N[C@@H](Cc1cnc[nH]1)C(=O)NCC(=O)N[C@@H](Cc1ccc(O)cc1)C(=O)N[C@@H](CCCCN)C(=O)N[C@@H](CCCNC(=N)N)C(=O)N[C@@H](CCCCN)C(=O)N[C@@H](Cc1ccccc1)C(=O)N[C@@H](Cc1cnc[nH]1)C(=O)N[C@@H](CCC(=O)O)C(=O)N[C@@H](CCCCN)C(=O)N[C@@H](Cc1cnc[nH]1)C(=O)N[C@@H](Cc1cnc[nH]1)C(=O)N[C@@H](CO)C(=O)N[C@@H](Cc1cnc[nH]1)C(=O)N[C@@H](CCCNC(=N)N)C(=O)NCC(=O)N[C@@H](Cc1ccc(O)cc1)C(=O)O` [HISTATIN 5] returned a t1/2 of 9.7 min. Also, the LC50 in the series with Staphylococcus aureus [1] was 3.5 µmol/g; in the series on Staphylococcus aureus [2] it was 1 µmol/g; in the series on Staphylococcus aureus [5], 2.8 µM; in the series with Staphylococcus aureus [7], 8.3 µM. For the same molecule, the Drug uptake in series [3] was 0.5 %ID; in series [4], 25.9 %ID; with Spleen, 1.4 %ID; with Liver, 8.7 %ID; with Kidney, 23.8 %ID. Also, in [8], the Ratio is reported as 1.8.
